This is an account of results in ChEMBL document CHEMBL1139668, “Structure-activity relationship studies on niphimycin, a guanidylpolyol macrolide antibiotic. Part 1: The role of the N-methyl-N''-alkylguanidinium moiety” (2006).

Converted amounts (≈) assume the structure as drawn. The source made the active and inactive calls. The rule behind the calls is not given here.

The test system of assay [1] is Saccharomyces cerevisiae. Kind of assay: Antimicrobial activity against Saccharomyces cerevisiae X2180 1A. Type of assay: functional.
In assay [2] the test system is Saccharomyces cerevisiae. The assay is described as follows: Antimicrobial activity against Saccharomyces cerevisiae IFO 0203. Type of assay: functional.
Assay [3] concerns Schizosaccharomyces pombe. The assay is described as follows: Antimicrobial activity against Schizosaccharomyces pombe IFO 0342. Type of assay: functional.
The test system of assay [4] is Schizosaccharomyces pombe. The assay is described as follows: Antimicrobial activity against Schizosaccharomyces pombe L972 h-. Type of assay: functional.
Assay [5] concerns Schizosaccharomyces pombe. Kind of assay: Antimicrobial activity against Schizosaccharomyces pombe SA21 h+. Type of assay: functional.
The next assay relates to Candida albicans. Kind of assay: Antimicrobial activity against Candida albicans IFO 1061. Type of assay: functional.
Another assay deals with Rhodotorula mucilaginosa. Kind of assay: Antimicrobial activity against Rhodotorula mucilaginosa IFO 0001. Type of assay: functional.
A further assay relates to Aspergillus niger. Kind of assay: Antifungal activity against Aspergillus niger ATCC 6275. Type of assay: functional.
A further assay deals with Mucor mucedo. The assay is described as follows: Antifungal activity against Mucor mucedo IFO 7684. Type of assay: functional.
A further assay concerns Penicillium chrysogenum. Kind of assay: Antifungal activity against Penicillium chrysogenum IFO 4626. Type of assay: functional.
A further assay deals with Rhizopus arrhizus. Kind of assay: Antifungal activity against Rhizopus oryzae IFO 4766. Type of assay: functional.
For a further assay, the system named is Escherichia coli. Kind of assay: Antibacterial activity against Escherichia coli IFO 2545. Type of assay: functional. Summed up: (§1)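 MIC by serial twofold broth dilution; bacteria grown in 3% nutrient broth at 37 °C, read after 24 h of cultivation.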
The subject of another assay is Bacillus subtilis. Kind of assay: Antibacterial activity against Bacillus subtilis IFO 3007. Type of assay: functional. Summed up: as §1
For a further assay, the system named is Micrococcus luteus. Kind of assay: Antibacterial activity against Micrococcus luteus IFO 3333. Type of assay: functional. Summed up:
as §1

Assay [6] has as its system Saccharomyces cerevisiae. Kind of assay: ROS production in Saccharomyces cerevisiae cells at lethal concentration. Type of assay: functional, organism-based. Summed up: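 S. cerevisiae cells (10^7 cells/ml) preloaded with 40 µM DCFH-DA in YPD medium, 30 °C, 60 min. Then exposed to compound in YPD at 30 °C for 60 min, washed and resuspended in phosphate-buffered saline. Fluorescence of 10^7 cells read at excitation 480 nm, emission 530 nm. Intensity reported directly as arbitrary units.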

Assay [7] deals with Saccharomyces cerevisiae. Kind of assay: ROS production in Saccharomyces cerevisiae cells at 10 uM. Type of assay: functional, organism-based. In short, it runs like this:
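Yeast cells (10^7 cells/ml) preloaded with 40 µM DCFH-DA in YPD at 30 °C for 60 min, then exposed to compound in YPD at 30 °C for 60 min. Cells washed and resuspended in PBS. Fluorescence read at ex 480/em 530 nm and given in arbitrary units.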

Broadly, the MIC is the lowest concentration that inhibits growth of the organism. High values mean weaker potency, low ones greater potency. Regarding `C/N=C(/N)NCCCCCCCCCCCC(=O)O`, the minimum inhibitory concentration (MIC) was 400 µM (≈ 109 µg/mL) against Saccharomyces cerevisiae [1]; more than 400 µM with Saccharomyces cerevisiae [2]; 200 µM (≈ 54.3 µg/mL) in assay [3]; 200 µM (≈ 54.3 µg/mL) in assay [4]; 200 µM (≈ 54.3 µg/mL) in assay [5]; 400 µM (≈ 109 µg/mL) with Candida albicans. Moreover, the minimal inhibitory concentration (MIC) in the assay with Rhodotorula mucilaginosa is 200 µM (≈ 54.3 µg/mL); with Aspergillus niger, more than 400 µM; in the assay on Mucor mucedo, 400 µM (≈ 109 µg/mL); in the assay on Penicillium chrysogenum, 400 µM (≈ 109 µg/mL); against Rhizopus arrhizus, more than 400 µM; in the assay with Escherichia coli it was 400 µM (≈ 109 µg/mL). Further, the minimum inhibitory concentration (MIC) in the assay with Bacillus subtilis amounted to 100 µM (≈ 27.1 µg/mL); in the assay on Micrococcus luteus it was 400 µM (≈ 109 µg/mL).
Consider `CCCCCCCCCCCC/N=C(\N)NC`, for which the MIC in the assay with Saccharomyces cerevisiae [1] was 100 µM (≈ 24.1 µg/mL); against Saccharomyces cerevisiae [2], 100 µM (≈ 24.1 µg/mL); in [3], 50 µM (≈ 12.1 µg/mL); in assay [4] it was 50 µM (≈ 12.1 µg/mL); in assay [5], 50 µM (≈ 12.1 µg/mL); in the assay with Candida albicans, 400 µM (≈ 96.6 µg/mL). In addition, the minimum inhibitory concentration (MIC) in the assay with Rhodotorula mucilaginosa worked out at 50 µM (≈ 12.1 µg/mL); in the assay on Aspergillus niger it was 50 µM (≈ 12.1 µg/mL); against Mucor mucedo it was 50 µM (≈ 12.1 µg/mL); against Penicillium chrysogenum, 25 µM (≈ 6.04 µg/mL); against Rhizopus arrhizus, 200 µM (≈ 48.3 µg/mL); against Escherichia coli, 50 µM (≈ 12.1 µg/mL). Moreover, the figures for the minimum inhibitory concentration (MIC) with Bacillus subtilis and against Micrococcus luteus were 25 µM (≈ 6.04 µg/mL) and more than 400 µM, respectively.
With `C/N=C(/N)NCCC/C=C/CCC[C@H](C)C[C@H](C)[C@H]1OC(=O)C(C)C(O)/C=C/C(C)C(O)CC(O)C(C)C(O)CCC(C)C(O)CC2(O)OC(CC(OC(=O)CC(=O)O)CC(O)CC(O)C(C)C(O)/C=C/C=C/C1C)CC(O)C2O` (stereo not given in full) [NIPHIMYCIN], the minimum inhibitory concentration (MIC) with Saccharomyces cerevisiae [1] came out at 5 µM (≈ 5.71 µg/mL); in [4], 2 µM (≈ 2.28 µg/mL); against Candida albicans, 2 µM (≈ 2.28 µg/mL); in the assay with Rhodotorula mucilaginosa it was 2 µM (≈ 2.28 µg/mL); in the assay on Aspergillus niger it was 2 µM (≈ 2.28 µg/mL); in the assay with Mucor mucedo, 10 µM (≈ 11.4 µg/mL). Also, the results for the MIC with Penicillium chrysogenum, with Rhizopus arrhizus and in the assay with Bacillus subtilis were 1 µM (≈ 1.14 µg/mL), 1 µM (≈ 1.14 µg/mL) and 5 µM (≈ 5.71 µg/mL), respectively. The outcome in the assay with Saccharomyces cerevisiae [6] was Active.
Consider `CNC(=N)NCCCCCCCCCCCC(=O)OC`, for which the MIC in the assay on Saccharomyces cerevisiae [1] was more than 400 µM; against Saccharomyces cerevisiae [2], more than 400 µM; in assay [3], 400 µM (≈ 114 µg/mL); in [4], 400 µM (≈ 114 µg/mL); in [5] it was 400 µM (≈ 114 µg/mL); against Candida albicans it was more than 400 µM. Further, the minimal inhibitory concentration (MIC) in the assay on Rhodotorula mucilaginosa was 200 µM (≈ 57.1 µg/mL); with Aspergillus niger it was 200 µM (≈ 57.1 µg/mL); with Mucor mucedo, more than 400 µM; with Penicillium chrysogenum, 200 µM (≈ 57.1 µg/mL); in the assay with Rhizopus arrhizus it was more than 400 µM; against Escherichia coli, 400 µM (≈ 114 µg/mL). Also, the minimal inhibitory concentration (MIC) in the assay on Bacillus subtilis was 400 µM (≈ 114 µg/mL); against Micrococcus luteus, more than 400 µM.
With `CCCC/N=C(\N)NC`, the minimal inhibitory concentration (MIC) (with Saccharomyces cerevisiae [1]; against Saccharomyces cerevisiae [2]; in [3]; in assay [4]; in assay [5]; with Candida albicans) was more than 400 µM each time. Moreover, the minimum inhibitory concentration (MIC) with Rhodotorula mucilaginosa was more than 400 µM; with Aspergillus niger it was more than 400 µM; against Mucor mucedo, more than 400 µM; with Penicillium chrysogenum it was 100 µM (≈ 12.9 µg/mL); against Rhizopus arrhizus, more than 400 µM; against Escherichia coli it was 400 µM (≈ 51.7 µg/mL). Also, the minimal inhibitory concentration (MIC) against Bacillus subtilis and against Micrococcus luteus was more than 400 µM throughout.
Take `CCCCCCCC/N=C(\N)NC`: the minimal inhibitory concentration (MIC) with Saccharomyces cerevisiae [1] is more than 400 µM; against Saccharomyces cerevisiae [2], more than 400 µM; in assay [3], 400 µM (≈ 74.1 µg/mL); in assay [4] it was 200 µM (≈ 37.1 µg/mL); in assay [5], 400 µM (≈ 74.1 µg/mL); against Candida albicans, more than 400 µM. Moreover, the MIC was more than 400 µM against Rhodotorula mucilaginosa; more than 400 µM in the assay with Aspergillus niger; more than 400 µM against Mucor mucedo; 100 µM (≈ 18.5 µg/mL) against Penicillium chrysogenum; more than 400 µM against Rhizopus arrhizus; 400 µM (≈ 74.1 µg/mL) against Escherichia coli. The MIC against Bacillus subtilis and in the assay on Micrococcus luteus was more than 400 µM throughout.
Regarding `C[C@@H]1[C@H](O)[C@@H](C)/C=C/C=C/C=C/C=C/C=C/C=C/C=C/[C@H](O[C@@H]2O[C@H](C)[C@@H](O)[C@H](N)[C@@H]2O)C[C@@H]2O[C@](O)(C[C@@H](O)C[C@@H](O)[C@H](O)CC[C@@H](O)C[C@@H](O)CC(=O)O[C@H]1C)C[C@H](O)[C@H]2C(=O)O`, the result with Saccharomyces cerevisiae [7] was inactive.
As for `C/N=C(/N)NCCCCCCCCCCCCO`, the MIC (in the assay on Saccharomyces cerevisiae [1]; in the assay with Saccharomyces cerevisiae [2]; in assay [3]; in assay [4]; in [5]; with Candida albicans) was more than 400 µM each time. Besides, the MIC with Rhodotorula mucilaginosa, against Aspergillus niger, in the assay on Mucor mucedo, in the assay with Penicillium chrysogenum, with Rhizopus arrhizus and against Escherichia coli was more than 400 µM in each case. The MIC against Bacillus subtilis and against Micrococcus luteus was more than 400 µM in each case.
`CCCCCCCCCCCCCCCC/N=C(\N)NC`: the MIC against Saccharomyces cerevisiae [1] was found to be 100 µM (≈ 29.8 µg/mL); with Saccharomyces cerevisiae [2], 50 µM (≈ 14.9 µg/mL); in assay [3], 25 µM (≈ 7.44 µg/mL); in [4], 12.5 µM (≈ 3.72 µg/mL); in [5], 12.5 µM (≈ 3.72 µg/mL); against Candida albicans, 200 µM (≈ 59.5 µg/mL). In addition, the minimum inhibitory concentration (MIC) was 12.5 µM (≈ 3.72 µg/mL) against Rhodotorula mucilaginosa; 25 µM (≈ 7.44 µg/mL) in the assay with Aspergillus niger; 12.5 µM (≈ 3.72 µg/mL) with Mucor mucedo; 6.25 µM (≈ 1.86 µg/mL) in the assay on Penicillium chrysogenum; 50 µM (≈ 14.9 µg/mL) in the assay with Rhizopus arrhizus; 50 µM (≈ 14.9 µg/mL) in the assay with Escherichia coli. Besides, the MIC is 12.5 µM (≈ 3.72 µg/mL) against Bacillus subtilis and more than 400 µM in the assay with Micrococcus luteus. Further, the result in the assay on Saccharomyces cerevisiae [6] was Active.
